Measured values taken from publication PMC9934649 (bioRxiv, 2023).
“Also recorded” adds a separate entry of the source.

What was measured:
WT human CDKL5 = target: T1, WT human CDKL5 (Homo sapiens, UniProt O76039); assay: CDKL5 in vitro kinase assay; assay type: biochemical; conditions: 10 or 100 nM compound, 50 µM ATP, vs untreated WT CDKL5
T1 sequence (O76039 1-960): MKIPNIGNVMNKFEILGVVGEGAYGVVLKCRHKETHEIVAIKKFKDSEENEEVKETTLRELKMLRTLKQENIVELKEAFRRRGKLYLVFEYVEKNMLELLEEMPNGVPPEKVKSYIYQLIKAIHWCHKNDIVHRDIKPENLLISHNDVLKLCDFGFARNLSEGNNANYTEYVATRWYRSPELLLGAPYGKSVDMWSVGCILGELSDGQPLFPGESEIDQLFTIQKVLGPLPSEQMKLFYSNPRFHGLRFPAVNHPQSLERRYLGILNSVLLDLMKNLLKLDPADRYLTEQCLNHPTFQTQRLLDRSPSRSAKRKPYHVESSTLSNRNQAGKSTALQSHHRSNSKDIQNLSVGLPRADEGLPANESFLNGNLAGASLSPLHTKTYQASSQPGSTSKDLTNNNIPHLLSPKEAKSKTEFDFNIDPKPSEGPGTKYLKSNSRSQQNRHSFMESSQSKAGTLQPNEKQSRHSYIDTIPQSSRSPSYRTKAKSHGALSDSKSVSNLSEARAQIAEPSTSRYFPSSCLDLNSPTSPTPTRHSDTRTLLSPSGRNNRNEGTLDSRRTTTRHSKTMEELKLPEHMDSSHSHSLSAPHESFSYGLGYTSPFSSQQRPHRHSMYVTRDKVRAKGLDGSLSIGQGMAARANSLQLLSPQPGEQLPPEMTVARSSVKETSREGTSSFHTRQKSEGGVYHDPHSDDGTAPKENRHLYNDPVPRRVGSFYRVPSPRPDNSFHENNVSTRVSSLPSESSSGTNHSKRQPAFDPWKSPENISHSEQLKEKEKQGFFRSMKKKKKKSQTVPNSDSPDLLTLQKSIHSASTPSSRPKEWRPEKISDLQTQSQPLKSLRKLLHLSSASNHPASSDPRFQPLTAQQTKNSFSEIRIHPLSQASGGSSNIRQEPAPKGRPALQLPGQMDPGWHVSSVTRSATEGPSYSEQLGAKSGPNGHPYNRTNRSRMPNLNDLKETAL
Method in brief: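 FLAG-tagged WT human CDKL5, with a K42R kinase-dead control, was made by HeLa-lysate in vitro translation and purified on cobalt spin columns. Enzyme plus myelin basic protein substrate was incubated in kinase buffer with or without 50 µM ATP at 30 °C for 30 min, with test compound at 10 or 100 nM or DMSO. Read by ADP-Glo. Triplicate; one-way ANOVA with Dunnett's test.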

human motor neurons = assay: Neuroprotection assay, ER stress induced by cyclopiazonic acid; assay type: cell-based; conditions: for Motor neuron survival in response to ER stress: cyclopiazonic acid, 72 hours, 0.16–10 µM; for Motor neuron survival at low concentrations compared with AT-7519: low concentrations (<200 nM)
Method in brief: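 Motor neurons came from NCRM-1 iPSCs carrying a VAChT:TdTomato reporter, differentiated as embryoid bodies for 16 days. They were plated at 2000 cells/well on laminin/poly-ornithine in neurobasal medium with anti-mitotics, B-27, N-2 and GDNF, BDNF, IGF-1 and CNTF. After 48 h, cells were co-treated with cyclopiazonic acid and test compound (4-fold dilutions, 0.16–10 µM, triplicate wells) for 72 h. Calcein AM live cells were counted as % of DMSO-treated survivors.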

GSK3α = GSK3α (Homo sapiens, UniProt P49840); assay: GSK3α NanoBRET assay; assay type: cell-based; conditions: GSK3α NanoBRET IC50, tracer K8
Chain of GSK3α (P49840 whole entry): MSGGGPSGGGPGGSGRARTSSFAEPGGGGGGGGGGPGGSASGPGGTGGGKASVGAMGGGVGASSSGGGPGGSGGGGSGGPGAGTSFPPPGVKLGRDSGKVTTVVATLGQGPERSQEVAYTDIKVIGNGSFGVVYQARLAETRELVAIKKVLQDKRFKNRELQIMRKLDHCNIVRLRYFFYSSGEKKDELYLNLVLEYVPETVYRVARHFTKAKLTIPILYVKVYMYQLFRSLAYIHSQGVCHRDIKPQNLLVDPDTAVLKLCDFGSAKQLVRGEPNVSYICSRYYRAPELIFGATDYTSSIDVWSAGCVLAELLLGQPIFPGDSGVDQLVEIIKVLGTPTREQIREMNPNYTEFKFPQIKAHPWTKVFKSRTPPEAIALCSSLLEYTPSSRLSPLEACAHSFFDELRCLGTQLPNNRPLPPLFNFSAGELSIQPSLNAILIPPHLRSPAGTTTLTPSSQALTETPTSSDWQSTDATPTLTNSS

CDKL5 [1] = target: T2, CDKL5 (Homo sapiens, UniProt O76039); assay: CDKL5 split luciferase assay; assay type: binding; conditions: compound 2 vs compound 4
T2 sequence (O76039 1-960): T1 sequence (O76039 1-960)
Method in brief: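 Luminescence-based competition binding assay: test compound displaces an active-site-dependent probe from CDKL5. Run as 12-point dose–response in duplicate to give IC50 values.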

CDKL5 [2] = target: T2, CDKL5; assay: CDKL5 NanoBRET in-cell target engagement assay; assay type: cell-based
CDKL5 expression = assay: Western blot of CDKL5 expression in rat primary cortical neurons; assay type: cell-based; conditions: 1 hour treatment
Method in brief: (§1)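 Cortical neurons were taken from E18.5 Long Evans rat embryos (trypsin 0.25%, 15 min, 37 °C) and plated at 300,000/well on poly-D-lysine/laminin. At DIV11–14, cells were given 5 nM–5 µM test compound or DMSO for 1 h at 37 °C. Lysates were immunoblotted with ECL detection. pEB2 S222 was normalised to total EB2, pβ-catenin to total β-catenin, and CDKL5 to tubulin.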

[3] = tested on: S33/37/T41 β-Catenin phosphorylation; assay type: cell-based; conditions: rat primary cortical neurons, 1 hour, dose-response
Method in brief: as §1

S222 EB2 phosphorylation = assay: Western blot of S222 EB2 phosphorylation in rat primary cortical neurons; assay type: cell-based; conditions: 1 hour, 5 nM, 50 nM, 500 nM or 5 µM
Method in brief: as §1

CDKL5 kinase domain = target: T3, CDKL5 kinase domain (Homo sapiens, UniProt O76039, T169D/Y171E); assay: Thermal shift assay; assay type: binding; conditions: all concentrations evaluated (12.5, 25, or 50 µM)
T3 sequence (O76039 1-303 T169D/Y171E): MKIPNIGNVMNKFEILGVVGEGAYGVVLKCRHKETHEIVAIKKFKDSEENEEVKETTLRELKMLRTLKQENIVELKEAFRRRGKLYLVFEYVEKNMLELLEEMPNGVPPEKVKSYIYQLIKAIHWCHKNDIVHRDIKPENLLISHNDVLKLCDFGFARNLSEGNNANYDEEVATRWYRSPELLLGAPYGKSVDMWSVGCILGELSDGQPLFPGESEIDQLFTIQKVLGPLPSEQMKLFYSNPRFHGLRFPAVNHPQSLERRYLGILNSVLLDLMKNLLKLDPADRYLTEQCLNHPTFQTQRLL
Method in brief: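 The CDKL5 kinase domain (construct boundaries of 4BGQ) was used at 4 µM in 10 mM HEPES-NaOH pH 7.4, 500 mM NaCl with 5× SYPRO Orange. It was incubated with test compound at 12.5, 25 or 50 µM. Fluorescence was recorded on a real-time PCR instrument to derive melting-temperature shifts.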

GSK3β = GSK3β (Homo sapiens, UniProt P49841); assay: GSK3β NanoBRET assay; assay type: cell-based; conditions: GSK3β NanoBRET IC50, tracer K8
Chain of GSK3β (P49841 whole entry): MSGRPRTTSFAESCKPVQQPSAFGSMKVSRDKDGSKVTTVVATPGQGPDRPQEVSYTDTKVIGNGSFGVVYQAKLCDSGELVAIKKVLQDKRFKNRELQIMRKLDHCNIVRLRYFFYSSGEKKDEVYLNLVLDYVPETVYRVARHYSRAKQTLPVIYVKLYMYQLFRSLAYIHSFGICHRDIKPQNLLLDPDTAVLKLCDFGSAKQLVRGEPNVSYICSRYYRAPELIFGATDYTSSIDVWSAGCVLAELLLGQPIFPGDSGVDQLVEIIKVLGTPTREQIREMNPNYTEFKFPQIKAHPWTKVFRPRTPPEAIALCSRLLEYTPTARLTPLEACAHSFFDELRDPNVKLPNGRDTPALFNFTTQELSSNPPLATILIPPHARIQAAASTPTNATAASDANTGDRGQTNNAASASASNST

DYRK1B = DYRK1B (Homo sapiens, UniProt Q9Y463); assay: Radiometric HotSpot kinase assay; assay type: biochemical; conditions: enzymatic IC50 values
Chain of DYRK1B (Q9Y463 whole entry): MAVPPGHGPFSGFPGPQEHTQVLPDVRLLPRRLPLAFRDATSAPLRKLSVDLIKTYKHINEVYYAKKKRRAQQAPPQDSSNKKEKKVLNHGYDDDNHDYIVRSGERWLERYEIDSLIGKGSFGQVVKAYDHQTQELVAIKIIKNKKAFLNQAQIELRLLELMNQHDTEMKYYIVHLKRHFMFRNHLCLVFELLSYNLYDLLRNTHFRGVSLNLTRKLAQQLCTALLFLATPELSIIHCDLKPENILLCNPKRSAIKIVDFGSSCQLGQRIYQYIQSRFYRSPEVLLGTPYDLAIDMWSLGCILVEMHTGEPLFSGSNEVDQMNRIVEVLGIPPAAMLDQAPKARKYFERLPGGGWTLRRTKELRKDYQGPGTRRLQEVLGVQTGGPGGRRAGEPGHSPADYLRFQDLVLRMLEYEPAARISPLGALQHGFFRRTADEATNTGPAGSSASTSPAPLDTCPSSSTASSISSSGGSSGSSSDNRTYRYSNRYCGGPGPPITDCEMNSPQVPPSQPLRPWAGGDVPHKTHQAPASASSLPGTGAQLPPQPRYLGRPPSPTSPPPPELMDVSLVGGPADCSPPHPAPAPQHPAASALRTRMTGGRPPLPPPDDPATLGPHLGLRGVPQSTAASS
Method in brief: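 Window was taken from enzymatic IC50s. DYRK1B: radiometric HotSpot assay at ATP Km, 10-point dose–response. GSK3β: radiometric assay at ATP Km, 9-point dose–response.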

With CCN1CCN(Cc2ccc(NC(=O)Nc3ccc(Oc4cc(NC)ncn4)cc3)cc2C(F)(F)F)CC1 [AST-487, reference compound] the “Effect on CDKL5 kinase activity” value (WT human CDKL5) was “robust, dose-dependent inhibition”.

O=C(NC1CCNCC1)c1n[nH]cc1NC(=O)c1c(Cl)cccc1Cl [AT-7519, N-(4-piperidinyl)-4-(2,6-dichlorobenzoylamino)-1H-pyrazole-3-carboxamide, reference compound] was tested, and the “Motor neuron survival in response to ER stress” value (human motor neurons) was “neuroprotective”.

For O=C(Nc1c[nH]nc1C(=O)NC1CCNCC1)c1cc(F)cc(F)c1 [Compound 2, 4-(3,5-difluorobenzamido)-N-(piperidin-4-yl)-1H-pyrazole-3-carboxamide], the IC50 (GSK3α) was less than 30 nM, the “Fold higher potency than compound 4 in split-luciferase CDKL5 assay” value (CDKL5 [1]) was roughly 130 fold and the IC50 (CDKL5 [2]) was 4.6 nM. For the same compound, the CDKL5 expression (CDKL5 expression) was “not altered”, the “Effect on CDKL5 kinase activity” value (WT human CDKL5) was “robust, dose-dependent inhibition” and the “Phosphorylation of β-catenin (S33/37/T41)” value [3] was “reduced in a dose-dependent manner”. For the same compound, the “Phosphorylation of EB2 (S222)” value (S222 EB2 phosphorylation) was “inhibited in a dose-dependent manner”, the “Change in melting temperature (ΔTm), CDKL5” value (CDKL5 kinase domain) was greater than 6 °C and the IC50 (GSK3β) was less than 30 nM. For the same compound, the “Motor neuron survival in response to ER stress” value (human motor neurons) was “neuroprotective; also recorded: promote survival of motor neurons” and the “Motor neuron survival at low concentrations compared with AT-7519” value (human motor neurons) was “better promoted motor neuron survival than AT-7519”.

O=C(NCC1CCOCC1)c1n[nH]cc1NC(=O)c1c(F)cccc1F [Compound 4, 4-(2,6-difluorobenzamido)-N-((tetrahydro-2H-pyran-4-yl)methyl)-1H-pyrazole-3-carboxamide] was tested, and the “Selectivity window between GSK3β and DYRK1B, the next most potently inhibited kinase” value (DYRK1B) was 23 fold, the IC50 (CDKL5 [2]) was 4400 nM and the “Fold less active than compound 2 in CDKL5 NanoBRET” value (CDKL5 [2]; compound 4 vs compound 2) was ~ 1000 ×. The CDKL5 expression (CDKL5 expression) was “not altered”, the “Effect on CDKL5 kinase activity” value (WT human CDKL5) was “No significant difference” and the “Phosphorylation of β-catenin (S33/37/T41)” value [3] was “reduced in a dose-dependent manner”. The “Phosphorylation of EB2 (S222)” value (S222 EB2 phosphorylation) was “only at the highest concentration”, the “Motor neuron survival in response to ER stress” value (human motor neurons) was “neuroprotective; also recorded: promote survival of motor neurons” and the “Motor neuron survival at low concentrations compared with AT-7519” value (human motor neurons) was “better promoted motor neuron survival than AT-7519”.

CS(=O)(=O)CCNCc1ccc(-c2ccc3ncnc(Nc4ccc(OCc5cccc(F)c5)c(Cl)c4)c3c2)o1 [lapatinib, reference compound] was tested, and the “Effect on CDKL5 kinase activity” value (WT human CDKL5) was “No significant difference”.
